# Assay outcomes from PubChem.
# HCT116 bCat-KO = primary screen for growth suppressors in beta-catenin knockout HCT116 cells (colon tumor, human). HCT116 beta-catenin knockout viability, CellTiter-Glo, 60 h; active compounds read low. viability, % at 10 µM. 1.5% of 140,000 active;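 active = viability at or under a set limit, the compound median less 4 SD, cut at about 6% in these data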;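 also: 0% = Hyamine 1622 control at 20 µM and 100% = untreated cell control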
# SDO1 yeast rescue = growth rescue of sdo1-depleted yeast, primary screen, S. cerevisiae, bone marrow failure model; S. cerevisiae sdo1-depleted JHY4D growth rescue, OD600 30 h; active compounds read high; pdr5 snq2 efflux-pump mutant strain; z-score at 10 µM; 0.21% of 140,000 active;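 active = z-score above 3 at both the 24 hr and the 30 hr optical density reads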;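 also: z-score against mean and SD of all compound wells on the same plate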
# Autophagy HCS = autophagy modulators in MEF cells, primary screen, imaging, high-content, MEF GFP-LC3. MEF GFP-LC3 puncta imaging; test concentration mostly 10 µM. calls only at 10 µM (by protocol). 0.98% of 190,000 active. AID 463193, 2010;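 active = percentage of spot-positive cells more than 3 SD above its plate mean, without a fluorescence outlier flag or 80% toxicity; inconclusive = no clear call, values can overlap the other calls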;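 also: spot-positive cell cutoff set from DMSO-treated cells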
# PTEN del growth = growth suppression of PTEN-null HCT116, primary screen, cell-based, CellTiter-Glo; HCT116 PTEN-null viability, 60 h; active compounds read low; viability, % at 10 µM; 1.2% of 140,000 active; AID 827, 2007;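 active = viability at or below a set limit, 4 SD under the median of all tested compounds, cut at about 3.7% in these data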;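 also: PTEN knockout HCT116 line with beta catenin targeted HCT116 as companion control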
# Dynein cargo inh = inhibitors of GR-EGFP nuclear translocation, primary screen, dynein cargo transport inhibitor project, imaging, high-content, 3617.4 mouse cells; test concentration mostly 20 µM; stimulated with dexamethasone, 1 µM; active compounds read low; z-score, hits read low; 0.47% of 220,000 active; AID 1381, 2008;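 active = plate z-score of nuclear minus cytoplasmic receptor signal below a set negative limit, without overly bright fluorescence or cell loss, cut at about -3.5 in these data, passing the limit was not always enough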;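 also: z-score of nuclear minus cytoplasmic ring GR-EGFP intensity difference per well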
#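 Buffer or medium: tet-free medium with charcoal-stripped serum / Also added: dexamethasone agonist, 1.0 µM final, for 30 min / Timing: induction 48 h, compound 1 h, agonist 30 min / Measured by: high-content fluorescence imaging after fixation / Read-out: nuclear-to-cytoplasmic GR-EGFP distribution per well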
# SDO1 rescue DR = SDO1-depleted yeast growth rescue, concentration-response, diseases of bone marrow failure, JHY4D, OD600; AID 949, 2007; shares compounds with SDO1 yeast rescue; 44% of 440 active; OD recovery (test concentration not listed); S. cerevisiae JHY4D (SDO1-depleted) growth rescue, 30 h; active compounds read high; efflux-deficient strain, SNQ2 and PDR5 mutated;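 active = yeast growth recovered at 30 hours, either rising with dose fitted slope above 0.001 or with average optical density gain above 0.07, some results past the limit were not filed as active; inactive = growth falling with dose or no effect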;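 also: gain in OD600 from 0 h to 30 h averaged across all seven doses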
# Active calls of the source: *; i = inactive; ? = inconclusive; nt = not tested or not shown; + = active, no number. Most compounds without a hit are left out; they make up all but 2.2% or so of the library.
SMILES,HCT116 bCat-KO,SDO1 yeast rescue,Autophagy HCS,PTEN del growth,Dynein cargo inh,SDO1 rescue DR
COC(=O)C1=C(C)NC(C)=C(C(=O)OC)C1c1ccc(OC(=O)c2ccco2)cc1,96.6,10.3*,i,97.2,0.108,0.079*
COc1ccc2c(Cl)c(C(=O)NCCCn3ccnc3)sc2c1Cl,87.8,-0.8,i,81.8,0.217,nt
Cc1ccc2nc(C(F)OC(F)(F)F)[nH]c2c1 (centres undefined),77.8,12*,i,81.8,0.241,0.0413
Cc1ccc(-c2nc3ccccc3s2)cc1NC(=S)NC(=O)/C=C/c1ccco1,7.0,0.53,i,6.9,-0.907,nt
Cc1ccc(S(=O)(=O)NNC(=O)c2sc(=S)n(C)c2C)cc1,84.6,0.01,i,96.2,-0.24,nt
COC(=O)c1ccc(COc2ccccc2/C=C(\C#N)C(=O)Nc2ccccc2C)cc1,102.7,-1.55,i,99.1,-0.727,nt
O=S(=O)(O)c1nc2ccccc2n1CCOc1ccccc1,98.8,8.33*,i,96.7,0.102,0.0354
O=C(OC(C(=O)NCC1CCCO1)c1ccccc1F)c1ccco1 (centres undefined),104.0,0.12,i,97.8,-0.597,nt
Cc1cc(N2CCCCC2C)nc(-c2ccccc2O)n1 (centres undefined),nt,nt,nt,nt,0.447,nt
FC(F)(F)c1ccccc1NC(=S)N/N=C1\CC2CC=CC12 (centres undefined),nt,nt,i,nt,-0.138,nt
COC(=O)C(CC(=O)c1ccc(Br)cc1)n1ccnc1 (centres undefined),2.6*,-3.45,i,2.7*,-3.44,nt
O=C(CCN1C(=O)c2ccccc2C1=O)Nc1ccc2c(c1)OCCO2,84.5,1.74,i,98.1,0.131,0.0764*
CCc1ccc(NC(=O)N(Cc2ccco2)C(C)c2cccs2)cc1 (centres undefined),87.3,-0.75,i,76.2,-1.05,nt
Cc1nn(C)c(C)c1S(=O)(=O)N1CCCC(C(=O)NC2CCCCCC2)C1 (centres undefined),94.5,2.38,i,88.7,-0.0905,0.0833*
CCOC(=O)c1cc(-c2ccccc2)sc1NC(=O)C(C)(C)C,96.7,-1.52,i,101.2,-0.832,nt
Cc1cccc(Cn2cnc3c(nnn3Cc3ccc(F)cc3)c2=O)c1,73.2,-1.8,i,73.2,0.568,nt
CCN1CC=C2C(C#N)=C(N)C(C#N)(C#N)[C@H](c3cccc(OC)c3OC)[C@H]2C1,76.5,-0.11,?,80.1,-2.6,nt
C=CCOC(=O)Nc1c(C(=O)OC)[nH]c2ccccc12,87.5,3.87*,i,74.6,-0.0569,0.0291
CCOc1cc(NC(=O)c2ccco2)c(OCC)cc1NC(=O)c1cc(OC)c(OC)c(OC)c1,93.1,1.25,i,96.2,0.619,0.0685
CCN(CC)S(=O)(=O)c1ccc(C(=O)Nc2cc3oc4ccccc4c3cc2OC)cc1,80.8,1.19,+,81.8,-0.405,0.0201
Cc1nc(Nc2ccc(S(N)(=O)=O)cc2)oc1C,97.3,6.49*,i,97.4,0.953,0.0499
O=C(COC(=O)CCSc1ccccc1)Nc1cc(F)ccc1F,nt,nt,i,nt,-0.593,nt
CCOC(=O)c1c(-c2ccccc2)csc1NC(=O)c1cc2ccccc2oc1=O,99.8,-0.51,i,98.8,1.49,nt
N#Cc1cnn2cc(-c3ncc(C(F)(F)F)cc3Cl)cnc12,105.5,7.35*,i,108.5,0.344,0.0777*
Cc1cccc(OCCn2c(S(=O)(=O)O)nc3ccccc32)c1,111.7,1.04,i,101.8,0.163,nt
SMILES,HCT116 bCat-KO,SDO1 yeast rescue,Autophagy HCS,PTEN del growth,Dynein cargo inh,SDO1 rescue DR
N=c1c2c(-c3ccccc3)c(-c3ccccc3)n(Cc3ccco3)c2ncn1CCCO,nt,nt,nt,nt,-0.958,nt
Cc1cc2c(c(=O)n1Cc1cccnc1)C(c1ccccc1)C(C#N)=C(N)O2 (centres undefined),97.8,5.76*,i,96.1,0.812,0.0673
COc1ccc2nc(NC(=O)CCN3C(=S)NC(C)(C)CC3C)sc2c1 (centres undefined),96.9,-0.08,i,102.5,-0.175,nt
Cc1[nH]c2ccccc2c1C(=O)CN1CCN(C2CCCCC2)CC1,105.0,9.08*,i,109.7,-0.251,0.0448
O=C(CCCn1c(=O)[nH]c2cc(Cl)ccc2c1=O)NCCC1=CCCCC1,96.1,6.74*,i,101.7,-0.905,0.0914*
Cc1cc(C)c(C)c(S(=O)(=O)NCC(=O)N2CCCC2)c1C,87.6,-0.17,i,91.2,4.68,nt
Cc1ccc(NC(=O)c2ccccc2OCc2ccc([N+](=O)[O-])cc2)nc1,nt,nt,i,nt,-0.113,nt
O=C(Nc1ccccc1)C1CC(=O)N(C2CCCCC2)C1 (centres undefined),98.1,4.1*,i,86.4,-0.795,0.0533
COc1ccc(N/N=C(/C)c2cnnc(-c3ccccc3)n2)cc1,15.4,-1.11,i,9.1,0.0257,nt
COc1ccc(OC)c(N)c1,89.0,0.06,i,93.7,1.46,nt
Cc1ccc(C)c(OCCCC(=O)Nc2nccs2)c1,84.3,9.99*,i,67.9,-0.417,0.087*
CN1CCN(CC(=O)Nc2ccc(OCc3ccccc3)cc2)CC1,82.9,4.38*,i,85.0,-0.39,0.0549
O=C1/C(=C/c2cccc([N+](=O)[O-])c2)CCc2ccccc21,3.2*,-1.26,i,2.0*,-1.5,nt
CCN(CC)S(=O)(=O)c1ccc(N2CCCC2)c(NC(=O)CC(C)(C)C)c1,nt,nt,nt,nt,-0.724,nt
O=C(O)CCCn1nc(C(F)(F)F)c2c1CCCCC2,90.7,3.39*,i,93.2,-0.993,0.0614*
CN=CC1=C(O)c2ccccc2C1=O,97.3,0.48,i,99.7,0.355,nt
CC1(C)Cc2c(C#N)c(NCC3CCCO3)nc(-c3ccco3)c2CO1 (centres undefined),86.4,-0.34,i,89.7,-1.53,nt
CCCCOC(=O)Nc1ccc(S(=O)(=O)Nn2cnnc2)cc1,106.5,3.74*,i,92.8,0.835,0.115*
Nc1nc(NC(=O)c2ccco2)nn1-c1ccccc1,90.1,3.12*,i,87.0,1.19,0.0484
O=[N+]([O-])c1cc(/C=N/O)ccc1Oc1ccccc1Cl,nt,nt,i,nt,0.798,nt
CCN(CC)S(=O)(=O)c1ccc(N2CCOCC2)c(NS(=O)(=O)c2ccc(C)c(C)c2)c1,79.9,-0.12,i,75.5,-0.103,nt
CCOc1ccc(-c2nc(CSCC(=O)NCCN3CCOCC3)c(C)o2)cc1,69.9,2.39,i,86.1,1.04,0.0425
Cn1c(N/N=C2\CCCc3ccccc32)nc2c1c(=O)n(Cc1ccc(F)cc1)c(=O)n2C,1.2*,0.01,i,1.2*,-0.339,nt
COc1ccc(C(=O)NCCc2nnc(SCC(=O)Nc3ccccc3C(C)C)n2C)cc1,108.2,0.58,i,110.7,2.48,nt
O=[N+]([O-])c1ccc(Oc2cccc(C(F)(F)F)c2)nc1,nt,nt,nt,nt,1.14,nt
